Assay results reported in PMC6800648 (Cell chemical biology, 2019).
One block for each compound: values may come before it. Numbered stars: 1 amine (or outer) side, 2 acyl side, 3 side chain; on linkers, the order of the positions; unused ones are H or OH. Square brackets hold non-standard residues; d marks the D form. Peptide text beside a SMILES is read from it. * marks the point of attachment. X2 = COc1ccc(CN(C)CCCC[C@H](N[*:1])C(=O)[*:2])cc1; X5 = CN(CCCC[C@H](N[*:1])C(=O)[*:2])Cc1ccc(F)cc1; X8 = O=C([C@H](CCCCN(C1CCC1)C1CCC1)N[*:1])[*:2]; X3 = CN(CCCC[C@H](N[*:1])C(=O)[*:2])Cc1ccccc1; X7 = CN(CCCC[C@H](N[*:1])C(=O)[*:2])C1CCCCC1; X1 = CCCN(CCCC[C@H](N[*:1])C(=O)[*:2])C(C)C; X6 = CN(CCCC[C@H](N[*:1])C(=O)[*:2])C1CCCC1; Lys(Et,iPr) = CCN(CCCC[C@H](N)C(=O)O)C(C)C; X4 = COC(C)N(C)CCCC[C@H](N[*:1])C(=O)[*:2]; Benzoyl(4-tBu) = CC(C)(C)c1ccc(C(=O)*)cc1; X9 = O=C([C@H](CCCCN1CCCCC1)N[*:1])[*:2]; Lys(Et2) = CCN(CC)CCCC[C@H](N)C(=O)O; Lys(Me2) = CN(C)CCCC[C@H](N)C(=O)O; NMeA = CN[C@@H](C)C(=O)O

What was measured:
CBX7 [1] = target: T1, CBX7 (Mus musculus, UniProt Q8VDS3); assay: Polycomb in-vivo Assay; format: cell-based; settings: for activity in the Polycomb in-vivo Assay (reactivation of GFP expression): 48-hour treatment, flow cytometry
T1 sequence (Q8VDS3 2-69 limits assumed): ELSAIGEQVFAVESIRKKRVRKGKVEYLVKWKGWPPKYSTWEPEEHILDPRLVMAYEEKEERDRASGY

CBX7 chromodomain [2] = target: T2, CBX7 chromodomain (Homo sapiens, UniProt O95931); assay: Electrophoretic mobility shift assay; format: biochemical; settings: EMSA, 150 mM CBX7 and 100 nM FAM-dsDNA probe, 1:3 ratio of compound to CBX7
T2 sequence (O95931 1-62): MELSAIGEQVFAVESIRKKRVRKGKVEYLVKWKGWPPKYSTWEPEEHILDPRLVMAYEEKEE
Outline: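 Buffer: 25 mM Tris-HCl pH 7.4, 100 mM NaCl, 0.05% Tween-20, 2 mM DTT. Compound runs used 150 µM CBX7 with 100 nM FAM-DNA probe and 50 µM test compound (0.3% DMSO); protein-only runs used a three-fold CBX7 series. Binding 20 min on ice. Native 10% Tris-glycine gel at 100 V, 4°C, 90 min in the dark. FAM fluorescence imaged, then Coomassie-stained.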

mESCs = assay: CellTiter-Glo viability assay in mESCs; format: cell-based, mouse; settings: 48 hr
Outline: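 Mouse ES cells, 5,000 per well, exposed in technical triplicate for 48 hr at 37°C to a ten-point three-fold dilution series prepared from 50 mM DMSO stocks (0.2% DMSO final). Media-only wells served as negative controls. After equilibrating at room temperature, CellTiter-Glo was added, with 2 min shaking and 10 min settling, then luminescence read.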

CBX7 [3] = target: T3, CBX7 (Mus musculus, UniProt Q8VDS3); format: cell-based; settings: TetOFF reporter cell line; UNC4976 compared to UNC3866 treatment
T3 sequence (Q8VDS3 1-158): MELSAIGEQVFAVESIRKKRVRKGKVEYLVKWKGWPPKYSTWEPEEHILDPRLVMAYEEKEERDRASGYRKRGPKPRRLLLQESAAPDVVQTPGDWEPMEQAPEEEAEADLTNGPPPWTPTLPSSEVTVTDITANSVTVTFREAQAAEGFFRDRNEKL

CBX7 chromodomain [4] = target: T2, CBX7 chromodomain; assay: Fluorescence polarization; format: biochemical; settings: 30 μM CBX7 chromodomain, 100 nM FAM-dsDNA
Outline: (§1)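 Buffer: 25 mM Tris-HCl pH 7.4, 100 mM NaCl, 0.05% Tween-20, 2 mM DTT; 100 nM FAM-dsDNA or FAM-ANRIL-RNA; 0.2% DMSO; 30 min at RT. Compound titration: eight-point three-fold series from 100 µM with 30 µM CBX7 chromodomain. Ratio mode: CBX7 and test compound co-diluted at fixed 3:1 from 300 µM/100 µM. Polarisation normalised to a no-protein control; α fitted by the Stockton-Ehlert allosteric model.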

CBX7 chromodomain [5] = target: T2, CBX7 chromodomain; assay: Fluorescence polarization; format: biochemical; settings: 30 μM CBX7 chromodomain, 100 nM FAM-ANRIL-RNA
Outline: as §1

Structure (SMILES): CCN(CC)CCCC[C@H](NC(=O)[C@H](CC(C)C)NC(=O)[C@H](C)N(C)C(=O)[C@H](Cc1ccccc1)NC(=O)c1ccc(C(C)(C)C)cc1)C(=O)N[C@@H](CO)C(=O)OC [UNC4219, methyl N^2-N-((4-(tert-butyl)benzoyl)-L-phenylalanyl)-N-methyl-L-alanyl-L-leucyl-N^6,N^6-diethyl-L-lysyl-L-serinate, reference compound] ({Benzoyl(4-tBu)}-F[NMeA]L[Lys(Et2)]S-OMe)
effect on FAM-dsDNA binding to CBX7 (CBX7 chromodomain [2]): no effect
mESC viability upon compound treatment (mESCs): non-toxic
derepression of the GFP reporter gene / maintenance of Polycomb silencing (CBX7 [3]): unaffected
activity in the Polycomb in-vivo Assay (reactivation of GFP expression) (CBX7 [1]): inactive

Structure (SMILES): COc1cccc(C(=O)N2CCN(C(=O)COc3cccc(C)c3)CC2)c1OC [MS452, reference compound]
change of fluorescence polarization on compound titration (CBX7 chromodomain [4]): slight destabilizing effect
effect on FAM-dsDNA binding to CBX7 (CBX7 chromodomain [2]): no effect
activity in the Polycomb in-vivo Assay (reactivation of GFP expression) (CBX7 [1]): inactive
change of fluorescence polarization on compound titration (CBX7 chromodomain [5]): slight destabilizing effect

Structure (SMILES): COC(=O)[C@H](CO)NC(=O)[C@H](CCCCN1CCCCC1)NC(=O)[C@H](CC(C)C)NC(=O)[C@H](C)NC(=O)[C@H](Cc1ccccc1)NC(=O)c1ccc(C(C)(C)C)cc1 [UNC6374, methyl ((S)-2-((S)-2-((S)-2-((S)-2-(4-(tert-butyl)benzamido)-3-phenylpropanamido)propanamido)-4-methylpentanamido)-6-(piperidin-1-yl)hexanoyl)-L-serinate] ({Benzoyl(4-tBu)}-FAL[X9]S-OMe)
EC50 (CBX7 [1]): 33.1 ± 1.9 µM

Structure (SMILES): Cc1ccccc1Cn1c(=N)n(CC(O)c2ccc(Cl)c(Cl)c2)c2ccccc21.Cl (centres unmarked) [MS351, reference compound]
change of fluorescence polarization on compound titration (CBX7 chromodomain [4]): did not observe increased fluorescence polarization
effect on FAM-dsDNA binding to CBX7 (CBX7 chromodomain [2]): did not observe enhancement
activity in the Polycomb in-vivo Assay (reactivation of GFP expression) (CBX7 [1]): inactive
change of fluorescence polarization on compound titration (CBX7 chromodomain [5]): did not observe increased fluorescence polarization

Structure (SMILES): COC(=O)[C@H](CO)NC(=O)[C@H](CCCCN(C)C1CCCCC1)NC(=O)[C@H](CC(C)C)NC(=O)[C@H](C)NC(=O)[C@H](Cc1ccccc1)NC(=O)c1ccc(C(C)(C)C)cc1 [UNC6372, methyl N^2-(4-(tert-butyl)benzoyl)-L-phenylalanyl-L-alanyl-L-leucyl-N^6-cyclohexyl-N^6-methyl-L-lysyl-L-serinate] ({Benzoyl(4-tBu)}-FAL[X7]S-OMe)
EC50 (CBX7 [1]): 4.59 ± 0.292 µM

Structure (SMILES): COC(=O)[C@H](CO)NC(=O)[C@H](CCCCN(C1CCC1)C1CCC1)NC(=O)[C@H](CC(C)C)NC(=O)[C@H](C)NC(=O)[C@H](Cc1ccccc1)NC(=O)c1ccc(C(C)(C)C)cc1 [UNC6370, methyl N^2-(4-(tert-butyl)benzoyl)-L-phenylalanyl-L-alanyl-L-leucyl-N^6,N^6-dicyclobutyl-L-lysyl-L-serinate] ({Benzoyl(4-tBu)}-FAL[X8]S-OMe)
EC50 (CBX7 [1]): 13.7 ± 0.535 µM

Other lines, results leading:

EC50 (CBX7 [1]): 36.6 ± 1.14 µM
Structure (SMILES): CCN(CCCC[C@H](NC(=O)[C@H](CC(C)C)NC(=O)[C@H](C)NC(=O)[C@H](Cc1ccccc1)NC(=O)c1ccc(C(C)(C)C)cc1)C(=O)N[C@@H](CO)C(=O)OC)C(C)C [UNC4941, methyl N^2-(4-(tert-butyl)benzoyl)-L-phenylalanyl-L-alanyl-L-leucyl-N^6-ethyl-N^6-isopropyl-L-lysyl-L-serinate] ({Benzoyl(4-tBu)}-FAL[Lys(Et,iPr)]S-OMe)

EC50 (CBX7 [1]): 23.7 ± 1.74 µM
Structure (SMILES): COC(=O)[C@H](CO)NC(=O)[C@H](CCCCN(C)C(C)OC)NC(=O)[C@H](CC(C)C)NC(=O)[C@H](C)NC(=O)[C@H](Cc1ccccc1)NC(=O)c1ccc(C(C)(C)C)cc1 (stereo partly drawn) [UNC6481, methyl N^2-(4-(tert-butyl)benzoyl)-L-phenylalanyl-L-alanyl-L-leucyl-N^6-(1-methoxyethyl)-N^6-methyl-L-lysyl-L-serinate] ({Benzoyl(4-tBu)}-FAL[X4]S-OMe)

EC50 (CBX7 [1]): 2.06 ± 0.135 µM
Structure (SMILES): COC(=O)[C@H](CO)NC(=O)[C@H](CCCCN(C)Cc1ccc(OC)cc1)NC(=O)[C@H](CC(C)C)NC(=O)[C@H](C)NC(=O)[C@H](Cc1ccccc1)NC(=O)c1ccc(C(C)(C)C)cc1 [UNC6483, methyl N^2-(4-(tert-butyl)benzoyl)-L-phenylalanyl-L-alanyl-L-leucyl-N^6-(4-methoxybenzyl)-N^6-methyl-L-lysyl-L-serinate] ({Benzoyl(4-tBu)}-FAL[X2]S-OMe)

EC50 (CBX7 [1]): 2.36 ± 0.115 µM
Structure (SMILES): COC(=O)[C@H](CO)NC(=O)[C@H](CCCCN(C)Cc1ccccc1)NC(=O)[C@H](CC(C)C)NC(=O)[C@H](C)NC(=O)[C@H](Cc1ccccc1)NC(=O)c1ccc(C(C)(C)C)cc1 [UNC6375, methyl N^6-benzyl-N^2-(4-(tert-butyl)benzoyl)-L-phenylalanyl-L-alanyl-L-leucyl-N^6-methyl-L-lysyl-L-serinate] ({Benzoyl(4-tBu)}-FAL[X3]S-OMe)

EC50 (CBX7 [1]): 2.22 ± 0.194 µM
Structure (SMILES): COC(=O)[C@H](CO)NC(=O)[C@H](CCCCN(C)Cc1ccc(F)cc1)NC(=O)[C@H](CC(C)C)NC(=O)[C@H](C)NC(=O)[C@H](Cc1ccccc1)NC(=O)c1ccc(C(C)(C)C)cc1 [UNC6376, methyl N^2-(4-(tert-butyl)benzoyl)-L-phenylalanyl-L-alanyl-L-leucyl-N^6-(4-fluorobenzyl)-N^6-methyl-L-lysyl-L-serinate] ({Benzoyl(4-tBu)}-FAL[X5]S-OMe)

EC50 (CBX7 [1]): 26.5 ± 3.24 µM
Structure (SMILES): CCCN(CCCC[C@H](NC(=O)[C@H](CC(C)C)NC(=O)[C@H](C)NC(=O)[C@H](Cc1ccccc1)NC(=O)c1ccc(C(C)(C)C)cc1)C(=O)N[C@@H](CO)C(=O)OC)C(C)C [UNC4971, methyl N^2-(4-(tert-butyl)benzoyl)-L-phenylalanyl-L-alanyl-L-leucyl-N^6-isopropyl-N^6-propyl-L-lysyl-L-serinate] ({Benzoyl(4-tBu)}-FAL[X1]S-OMe)

EC50 (CBX7 [1]): 105 ± 11.3 µM
Structure (SMILES): COC(=O)[C@H](CO)NC(=O)[C@H](CCCCN(C)C)NC(=O)[C@H](CC(C)C)NC(=O)[C@H](C)NC(=O)[C@H](Cc1ccccc1)NC(=O)c1ccc(C(C)(C)C)cc1 [UNC5352, methyl N^2-(4-(tert-butyl)benzoyl)-L-phenylalanyl-L-alanyl-L-leucyl-N^6,N^6-dimethyl-L-lysyl-L-serinate] ({Benzoyl(4-tBu)}-FAL[Lys(Me2)]S-OMe)

EC50 (CBX7 [1]): ~20 µM
Structure (SMILES): COC(=O)[C@H](CO)NC(=O)[C@H](CCCCN(C)C1CCCC1)NC(=O)[C@H](CC(C)C)NC(=O)[C@H](C)NC(=O)[C@H](Cc1ccccc1)NC(=O)c1ccc(C(C)(C)C)cc1 [UNC6371, methyl N^2-(4-(tert-butyl)benzoyl)-L-phenylalanyl-L-alanyl-L-leucyl-N^6-cyclopentyl-N^6-methyl-L-lysyl-L-serinate] ({Benzoyl(4-tBu)}-FAL[X6]S-OMe)
